Results reported in ChEMBL document CHEMBL3745659, “Synthesis and Characterization of 4,11-Diaminoanthra[2,3-b]furan-5,10-diones: Tumor Cell Apoptosis through tNOX-Modulated NAD(+)/NADH Ratio and SIRT1” (J Med Chem, 2015).
pIC50: −log10 of the molar value. Active and inactive are the calls of the source. No cut-off for these calls is given here.

How the values were obtained:
[1] = system: Calf thymus DNA; assay: Binding affinity to calf thymus double stranded DNA by spectrophotometric titration method; assay type: nucleic-acid assay; conditions: Bos taurus
Procedure, shortened: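 Absorption spectra of compound recorded while double-stranded DNA concentration was increased (spectrophotometric titration); extinction at absorption maxima 540 and 585 nm and band shift followed.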

[2] = target: T1, NAD-dependent protein deacetylase sirtuin-1 (Homo sapiens) (UniProt Q96EB6); assay: Inhibition of human recombinant SIRT1 deacetylase activity using Arg-His-Lys-Lys(epsilon-acetyl)-AMC as substrate incubated for 45 mins by fluorescence analysis
T1 sequence (whole entry): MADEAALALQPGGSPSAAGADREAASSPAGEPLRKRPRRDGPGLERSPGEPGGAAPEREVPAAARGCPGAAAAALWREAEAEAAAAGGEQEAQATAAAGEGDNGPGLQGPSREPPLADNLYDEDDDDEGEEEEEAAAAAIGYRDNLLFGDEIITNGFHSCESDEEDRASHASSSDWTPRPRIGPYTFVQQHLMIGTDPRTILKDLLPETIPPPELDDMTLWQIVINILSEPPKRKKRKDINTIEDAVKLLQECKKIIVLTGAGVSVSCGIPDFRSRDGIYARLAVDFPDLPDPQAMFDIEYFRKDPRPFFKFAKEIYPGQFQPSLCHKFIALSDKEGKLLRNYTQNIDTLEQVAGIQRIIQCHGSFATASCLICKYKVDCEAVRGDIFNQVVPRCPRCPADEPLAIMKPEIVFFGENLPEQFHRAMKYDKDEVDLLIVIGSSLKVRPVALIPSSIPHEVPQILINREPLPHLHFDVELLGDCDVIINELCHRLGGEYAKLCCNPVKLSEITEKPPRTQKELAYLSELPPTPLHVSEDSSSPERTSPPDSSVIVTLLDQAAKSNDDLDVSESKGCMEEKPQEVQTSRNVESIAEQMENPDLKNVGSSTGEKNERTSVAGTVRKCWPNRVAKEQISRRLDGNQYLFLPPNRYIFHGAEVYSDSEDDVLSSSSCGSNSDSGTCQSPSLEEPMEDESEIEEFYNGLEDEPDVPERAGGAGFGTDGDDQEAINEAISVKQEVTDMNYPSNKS

[3] = target: T2, DNA topoisomerase 1 (Homo sapiens) (UniProt P11387); assay: Inhibition of Top1 (unknown origin)-mediated relaxation of pBR322 DNA at 2.5 uM incubated for 30 mins by ethidium bromide staining-based gel electrophoresis assay
T2 sequence (whole entry): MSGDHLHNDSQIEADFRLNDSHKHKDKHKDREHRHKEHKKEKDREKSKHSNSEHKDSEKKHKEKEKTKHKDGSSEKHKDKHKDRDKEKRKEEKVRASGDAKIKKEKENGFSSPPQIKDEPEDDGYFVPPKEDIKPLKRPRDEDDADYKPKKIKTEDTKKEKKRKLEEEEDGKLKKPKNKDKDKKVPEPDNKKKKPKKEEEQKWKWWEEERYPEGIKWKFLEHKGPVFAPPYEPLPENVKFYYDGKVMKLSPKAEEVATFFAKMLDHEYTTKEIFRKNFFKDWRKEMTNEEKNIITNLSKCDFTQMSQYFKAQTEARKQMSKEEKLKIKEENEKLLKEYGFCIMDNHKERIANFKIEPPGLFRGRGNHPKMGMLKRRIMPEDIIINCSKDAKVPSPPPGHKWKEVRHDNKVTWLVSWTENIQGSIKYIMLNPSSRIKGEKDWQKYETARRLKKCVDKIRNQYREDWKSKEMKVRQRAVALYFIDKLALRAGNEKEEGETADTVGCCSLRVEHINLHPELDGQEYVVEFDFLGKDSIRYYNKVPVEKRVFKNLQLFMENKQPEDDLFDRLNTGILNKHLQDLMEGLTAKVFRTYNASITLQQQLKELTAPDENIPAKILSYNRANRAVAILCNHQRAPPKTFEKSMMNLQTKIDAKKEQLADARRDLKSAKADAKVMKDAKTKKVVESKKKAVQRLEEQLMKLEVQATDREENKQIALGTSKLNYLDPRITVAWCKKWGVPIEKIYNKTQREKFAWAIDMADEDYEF
Procedure, shortened: (§1)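 Supercoiled pBR322 plasmid treated with Top1 without drug or with compound at 0.5, 2.5 or 10 µM; camptothecin as reference; relaxation assessed by gel electrophoresis.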

[4] = system: AGS; assay: Upregulation of phosphorylated p53 level in human AGS cells at 1 and 5 uM after 24 hrs by Western blot analysis; assay type: functional, cell-based
[5] = system: AGS; assay: Induction of apoptosis in human AGS cells assessed as necrotic cells at 10 uM after 24 hrs by annexin V-FITC staining-based flow cytometric analysis (Rvb=1.1%); assay type: functional
[6] = system: K562; assay: Antiproliferative activity against human K562 cells after 72 hrs by MTT assay; assay type: functional, cell-based; conditions: K562, 72 h
[7] = system: AGS; assay: Upregulation of acetylated p53 level in human AGS cells at 1 and 5 uM after 24 hrs by Western blot analysis; assay type: functional, cell-based
[8] = system: L1210; assay: Antiproliferative activity against mouse L1210 cells after 72 hrs by MTT assay; conditions: L1210, 72 h
[9] = system: AGS; assay: Upregulation of total p53 level in human AGS cells at 1 and 5 uM after 24 hrs by Western blot analysis; assay type: cell-based
[10] = Antiproliferative activity against human HCT116 cells after 72 hrs by MTT assay; assay type: functional, cell-based; conditions: HCT-116, 72 h
[11] = system: AGS; assay: Downregulation of tNOX protein level in human AGS cells at 1 and 5 uM after 24 hrs by Western blot analysis; assay type: functional, cell-based
[12] = system: AGS; assay: Induction of apoptosis in human AGS cells after 24 hrs by annexin V-FITC staining-based flow cytometric analysis; assay type: functional, cell-based
Procedure, shortened: (§2)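 AGS cells exposed to compound for 24 h; Annexin V-FITC staining and flow cytometry used to give percentage of apoptotic cells; mean ± S.E. from at least three independent experiments.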

[13] = system: AGS; assay: Induction of apoptosis in human AGS cells assessed as early apoptotic cells at 10 uM after 24 hrs by annexin V-FITC staining-based flow cytometric analysis (Rvb=9.8%); assay type: functional; procedure, shortened: as §2
[14] = system: AGS; assay: Upregulation of caspase3-directed PARP cleavage in human AGS cells at 5 uM after 24 hrs by Western blot analysis; assay type: functional, cell-based
[15] = system: AGS; assay: Induction of apoptosis in human AGS cells assessed as late apoptotic cells at 10 uM after 24 hrs by annexin V-FITC staining-based flow cytometric analysis (Rvb=5.5%); assay type: functional; procedure, shortened: as §2
[16] = system: HeLa; assay: Antiproliferative activity against human HeLa cells after 72 hrs by MTT assay; assay type: functional, cell-based
[17] = system: CCRF-CEM; assay: Antiproliferative activity against human CEM cells after 72 hrs by MTT assay; assay type: functional, cell-based
[18] = system: K562; assay: Resistance index, ratio of IC50 for human K562/4 cells to IC50 for human K562 cells; assay type: functional
[19] = system: AGS; assay: Induction of apoptosis in human AGS cells assessed as viable cells at 10 uM after 24 hrs by annexin V-FITC staining-based flow cytometric analysis (Rvb=83.7%); assay type: functional; procedure, shortened: as §2
[20] = system: AGS; assay: Downregulation of SIRT1 protein level in human AGS cells at 1 and 5 uM after 24 after 24 hrs by Western blot analysis; assay type: functional, cell-based
[21] = target: T2, DNA topoisomerase 1 (Homo sapiens); assay: Inhibition of Top1 (unknown origin)-mediated relaxation of pBR322 DNA at 0.5 uM incubated for 30 mins by ethidium bromide staining-based gel electrophoresis assay; procedure, shortened: as §1
[22] = Antiproliferative activity against human K562/4 cells after 72 hrs by MTT assay; assay type: functional, cell-based; conditions: K562/4, 72 h
[23] = system: AGS; assay: Downregulation of Bid protein level in human AGS cells after 24 hrs by Western blot analysis; assay type: functional, cell-based
[24] = Drug uptake in human K562/4 cells at 3 uM incubated for 2 hrs by flow cytometric analysis; assay type: ADME, cell-based; conditions: k562/4, 2 h
Procedure, shortened: (§3)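 K562 and K562/4 cells incubated 2 h with 3 µM compound; uptake measured by flow cytometry as ratios (arbitrary units) of mean fluorescence channels of the histograms; verapamil (10 µM), a Pgp transport blocker, added 30 min before compound where used.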

[25] = system: AGS; assay: Downregulation of tNOX protein level in human AGS cells at 0.1 to 0.5 uM after 24 hrs by Western blot analysis; assay type: functional, cell-based
[26] = system: K562; assay: Drug uptake in human K562 cells at 3 uM incubated for 2 hrs in presence of verapamil by flow cytometric analysis; assay type: ADME, cell-based; conditions: k562, 2 h; procedure, shortened: as §3
[27] = Drug uptake in human K562/4 cells at 3 uM incubated for 2 hrs in presence of verapamil by flow cytometric analysis; assay type: ADME, cell-based; conditions: k562/4, 2 h; procedure, shortened: as §3
[28] = target: T1, NAD-dependent protein deacetylase sirtuin-1 (Homo sapiens); assay: Inhibition of human recombinant SIRT1 deacetylase activity using Arg-His-Lys-Lys(epsilon-acetyl)-AMC as substrate at 5 uM incubated for 45 mins by fluorescence analysis
[29] = system: AGS; assay: Induction of apoptosis in human AGS cells assessed as change in mitochondrial transmembrane potential incubated for 1.5 hrs by DiOC6(3) dye-based flow cytometric analysis; assay type: functional, cell-based

Row | SMILES | Activity [4] | pIC50 [6] | Activity [7] | pIC50 [8] | pIC50 [10] | Activity [12] | Activity [14] | pIC50 [16] | pIC50 [17] | Ratio IC50 [18] | Activity [20] | pIC50 [22] | Activity [23] | Activity [25] | further results
1 | O=C1c2c(O)ccc(O)c2C(=O)c2c(NCCNCCO)ccc(NCCNCCO)c21 | – | – | – | – | – | – | – | – | – | – | – | – | – | – | Ka [1]: 1 ×10⁶ /M
2 | NC(=O)c1cccnc1 | – | – | – | – | – | – | – | – | – | – | – | – | – | – | inhibition [2]: Active
3 | Cc1cc2c(NCCNC(=N)N)c3c(c(NCCNC(=N)N)c2o1)C(=O)c1ccccc1C3=O | – | – | – | – | – | – | – | – | – | – | – | – | – | – | inhibition [3]: Active
4 | CN1CCN(C(=O)c2cc3c(NCCNC(=N)N)c4c(c(NCCNC(=N)N)c3o2)C(=O)c2ccccc2C4=O)CC1 | inactive | 4.31 | inactive | 4.10 | 5.35 | inactive | inactive | 4.42 | 4.01 | >2 | inactive | < 4.00 | inactive | – | inhibition [3]: Active; Activity [5]: inactive; Activity [9]: Not Active; Activity [11]: inactive; Activity [13]: inactive; Activity [15]: inactive; Activity [19]: inactive; inhibition [21]: Active
5 | COc1cccc2c1C(=O)c1c(O)c3c(c(O)c1C2=O)C[C@@](O)(C(=O)CO)C[C@@H]3O[C@H]1C[C@H](N)[C@H](O)[C@H](C)O1 [DOXORUBICIN] | – | 6.92 | – | 6.43 | 6.96 | – | – | – | 7.22 | – | – | 5.01 | – | Active | Drug uptake [24]: Not Active; Drug uptake [26]: Active; Drug uptake [27]: Not Active
6 | NCCNC(=O)c1cc2c(NCCN)c3c(c(NCCN)c2o1)C(=O)c1ccccc1C3=O | – | – | – | 4.58 | 5.19 | – | – | 4.08 | 3.98 | – | – | – | – | – | –
7 | NCCNc1c2c(c(NCCN)c3occc13)C(=O)c1ccccc1C2=O | Active | 6.96 | Active | 6.52 | 6.96 | Dose-dependent effect | Active | 6.26 | 6.12 | 1.36 | Active | 6.82 | Active | Active | inhibition [28]: Active; Activity [29]: Active
8 | N=C(N)NCCNc1c2c(c(NCCNC(=N)N)c3sccc13)C(=O)c1ccccc1C2=O | – | – | – | – | – | – | – | – | – | – | – | – | – | – | inhibition [3]: Active
9 | NCCCNc1c2c(c(NCCCN)c3occc13)C(=O)c1ccccc1C2=O | – | – | – | 6.14 | 6.39 | – | – | 6.06 | 6.05 | – | – | – | – | – | –
10 | CN(C)CCNc1c2c(c(NCCN(C)C)c3occc13)C(=O)c1ccccc1C2=O | Active | 6.92 | Active | 6.64 | 6.82 | Dose-dependent effect | Active | 6.41 | 6.47 | 1.75 | Active | 6.68 | Active | Active | Activity [29]: Active
11 | O=C1c2ccccc2C(=O)c2c1c(NCCNCCO)c1ccoc1c2NCCNCCO | Active | 6.96 | Active | 6.85 | 6.66 | Dose-dependent effect | Active | 6.34 | 6.37 | 89.09 | Active | 5.01 | Active | Active | Activity [29]: Active; Drug uptake [27]: Active
12 | CNCCNc1c2c(c(NCCNC)c3oc(C)cc13)C(=O)c1ccccc1C2=O | – | – | – | – | 5.80 | – | – | 6.72 | – | 35.5 | – | 5.37 | – | – | –
